The source made the active and inactive calls. The calls are words filed in the database; no cut-off is given here.
Columns and labels:
[1] = Stability of compund in pH 7.5 HEPES buffer at 25 uM in presence of human recombinant N-terminal His6-tagged 15-LOX1 expressed in Escherichia coli BL21(DE3) by UV absorption analysis; format: physicochemical; conditions: pH 7.5, 25 µM
Procedure, shortened: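 LA-free control in 25 mM HEPES pH 7.5 at 25 µM compound, run in triplicate. Buffer plus compound was mixed with 10 µL ethanol in place of substrate, then 15-LOX-1 enzyme solution was added. DMSO/buffer served as the vehicle control and buffer replaced enzyme in the blank. Absorbance at 234 nm was monitored over time.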

[2] = Antioxidant activity assessed as DPPH radical scavenging activity incubated for 15 mins under dark condition by spectrophotometric method; format: functional
Procedure, shortened: (§1)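 DPPH radical-scavenging assay run in triplicate in MeOH with 10% DMSO. Compounds were serially diluted 10-fold from a top concentration of 1 mM, or 250 or 500 µM for some, down to 1 nM, with DPPH fixed at 0.1 mM. Incubation was 15 min at ambient temperature, protected from light, with A517 read. The compound-only series was subtracted, data normalized to no-inhibitor absorbance, and EC50 fitted by nonlinear dose–response.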

[3] = Stability of compund in pH 7.5 HEPES buffer at 25 uM in presence of substrate linoleic acid by UV absorption analysis; format: physicochemical; conditions: pH 7.5, 25 µM
Procedure, shortened: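 Enzyme-free control in 25 mM HEPES pH 7.5 at 25 µM compound, run in triplicate, with buffer replacing enzyme. 10 µL of 500 µM linoleic acid stock in ethanol was added; ethanol alone served as the blank, and DMSO/buffer as the vehicle control. Absorbance at 234 nm was monitored over time.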

[4] = Antioxidant activity assessed as ferric ion reducing activity by measuring Fe2+ levels using Fe2+-TPTZ measured 15 secs for 5 mins by FRAP assay; format: functional
[5] = target: T1, Polyunsaturated fatty acid lipoxygenase ALOX15 (Homo sapiens, UniProt P16050); experiment: Inhibition of human recombinant N-terminal His6-tagged 15-LOX1 expressed in Escherichia coli BL21(DE3) using linoleic acid as substrate preincubated for 8 mins followed by substrate addition by UV absorption analysis
T1 sequence (P16050 whole entry): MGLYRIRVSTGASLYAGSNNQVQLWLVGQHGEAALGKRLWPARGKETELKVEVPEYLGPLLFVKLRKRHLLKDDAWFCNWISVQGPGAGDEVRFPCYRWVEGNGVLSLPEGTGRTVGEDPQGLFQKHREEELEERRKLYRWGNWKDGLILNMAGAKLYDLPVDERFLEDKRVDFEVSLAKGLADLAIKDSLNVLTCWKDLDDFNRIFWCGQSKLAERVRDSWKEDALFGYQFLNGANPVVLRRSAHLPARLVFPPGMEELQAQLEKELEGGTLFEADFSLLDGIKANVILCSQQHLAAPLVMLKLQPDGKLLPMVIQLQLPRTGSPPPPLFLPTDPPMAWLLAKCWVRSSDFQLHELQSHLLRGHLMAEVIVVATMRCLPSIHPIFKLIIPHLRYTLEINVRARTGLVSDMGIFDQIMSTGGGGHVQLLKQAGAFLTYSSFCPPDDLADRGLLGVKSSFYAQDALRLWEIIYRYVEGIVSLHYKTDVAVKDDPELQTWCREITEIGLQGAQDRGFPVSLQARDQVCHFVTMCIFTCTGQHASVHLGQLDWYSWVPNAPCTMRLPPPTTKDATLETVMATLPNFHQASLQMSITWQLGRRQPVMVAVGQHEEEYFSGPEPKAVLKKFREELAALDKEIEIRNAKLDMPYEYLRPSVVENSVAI

[6] = Antioxidant activity assessed as DPPH radical scavenging activity at 250 uM incubated for 15 mins under dark condition by spectrophotometric method; format: functional; procedure, shortened: as §1
[7] = Antioxidant activity assessed as DPPH radical scavenging activity at 500 uM incubated for 15 mins under dark condition by spectrophotometric method; format: functional; procedure, shortened: as §1

Compound | Stability [1] | Activity [2] | Stability [3] | Activity [4] | IC50 [5] | other results
CCOC(=O)c1[nH]c2cc(Cl)ccc2c1/C=N/NC(=O)CSc1nc2ccccc2[nH]1 | Stable | inactive | Stable | < 50 µmol/L | – | –
CCOC(=O)c1[nH]c2cc(Cl)ccc2c1/C=N/NC(=O)CC1CCCC1 | – | – | – | – | > 10 µM | –
CCOC(=O)c1[nH]c2cc(Cl)ccc2c1/C=N/NC(=O)Cc1cccnc1 | Stable | inactive | Stable | < 50 µmol/L | – | –
CCOC(=O)c1[nH]c2cc(Cl)ccc2c1/C=N/NC(=O)CCC(C)C | – | – | – | – | > 10 µM | –
CCOC(=O)c1[nH]c2cc(Cl)ccc2c1/C=N/NC(=O)c1cc(C(C)(C)C)nn1Cc1cccc(C)c1 | – | inactive | – | < 50 µmol/L | 4.22 µM | –
O=C1O[C@H]([C@@H](O)CO)C(O)=C1O [ASCORBIC ACID] | – | – | – | – | – | EC50 [2]: 17.2 µM
CCOC(=O)c1[nH]c2cc(Cl)ccc2c1/C=N/NC(=O)Cc1cccs1 | – | – | – | – | > 10 µM | –
CCOC(=O)c1[nH]c2cc(Cl)ccc2c1/C=N/NC(=O)CCc1ccccc1 | – | – | – | – | > 10 µM | –
CCOC(=O)c1[nH]c2cc(Cl)ccc2c1/C=N/NC(=O)Cc1ccccc1 | – | inactive | – | < 50 µmol/L | > 10 µM | –
CCOC(=O)c1[nH]c2cc(Cl)ccc2c1/C=N/NC(=O)CNc1cccc([N+](=O)[O-])c1 | – | – | – | – | > 10 µM | –
CCOC(=O)c1[nH]c2cc(Cl)ccc2c1/C=N/NC(=O)COc1ccc(Cl)cc1Cl | Stable | inactive | Stable | < 50 µmol/L | – | –
CCOC(=O)c1[nH]c2cc(Cl)ccc2c1/C=N/NC(=O)Cc1ccc(OC)c(OC)c1 | Stable | – | Stable | < 50 µmol/L | – | Activity [6]: inactive
CCOC(=O)c1[nH]c2cc(Cl)ccc2c1/C=N/NC(=O)COc1cccc2ccccc12 | – | – | – | – | > 10 µM | –
CCOC(=O)c1[nH]c2cc(Cl)ccc2c1/C=N/NC(=O)C1CCN(C(=O)OC(C)(C)C)CC1 | Stable | inactive | Stable | < 50 µmol/L | 0.47 µM | –
CCOC(=O)c1[nH]c2cc(Cl)ccc2c1/C=N/NC(=O)COc1ccccc1 | – | – | – | < 50 µmol/L | > 10 µM | Activity [7]: inactive
CCOC(=O)c1[nH]c2cc(Cl)ccc2c1/C=N/NC(=O)Cc1cccc(O)c1 | Stable | inactive | Stable | < 50 µmol/L | 1.8 µM | –
CCOC(=O)c1[nH]c2cc(Cl)ccc2c1/C=N/NC(=O)CCCOc1ccc(Cl)cc1Cl | – | – | – | – | > 10 µM | –
CCOC(=O)c1[nH]c2cc(Cl)ccc2c1/C=N/NC(=O)COc1ccc([N+](=O)[O-])cc1 | – | – | – | – | > 10 µM | –
CCCCC(=O)N/N=C/c1c(C(=O)OCC)[nH]c2cc(Cl)ccc12 | – | – | – | – | > 10 µM | –
CCOC(=O)c1[nH]c2cc(Cl)ccc2c1C=O | – | inactive | – | < 50 µmol/L | – | –
CCOC(=O)c1[nH]c2cc(Cl)ccc2c1/C=N/NC(=O)[C@H](Cc1ccccc1)NC(=O)OC(C)(C)C | – | – | – | – | > 10 µM | –
CCOC(=O)c1[nH]c2cc(Cl)ccc2c1/C=N/NC(=O)COc1ccccc1Cl | Stable | – | Stable | < 50 µmol/L | – | Activity [6]: inactive
CCOC(=O)c1[nH]c2cc(Cl)ccc2c1/C=N/NC(=O)COc1ccc(Cl)cc1 | Stable | – | Stable | < 50 µmol/L | – | Activity [7]: inactive
